Measured values: ChEMBL document CHEMBL1144103, “Biologically active secondary metabolites from fungi. 12.(1) oidiolactones A-F, labdane diterpene derivatives isolated from oidiodendron truncata” (1999)

Assays:
Assay type in all cases: functional
Priestia megaterium = assay: Antibacterial activity against Bacillus megaterium at 10 mg/mL by agar diffusion test; details: read-out: IZ
In short: (§1)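 Agar diffusion test. Activity is scored on a 1-4 scale by the radius of the inhibition zone: 1-10 mm = 1, 10-20 mm = 2, 20-30 mm = 3, 30-40 mm = 4.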

[Chlorella] fusca = Herbicidal activity against Chlorella fusca at 10 mg/mL by agar diffusion test; details: Scenedesmus fuscus; read-out: IZ; in short: as §1
Microbotryum violaceum = assay: Antifungal activity against Ustilago violacea at 10 mg/mL by agar diffusion test; details: read-out: IZ; in short: as §1
Escherichia coli = assay: Antibacterial activity against Escherichia coli at 10 mg/mL by agar diffusion test; details: read-out: IZ; in short: as §1
Mycotypha microspora = assay: Antifungal activity against Mycotypha microspora at 10 mg/mL by agar diffusion test; details: read-out: IZ; in short: as §1
Lemna minor = assay: Herbicidal activity against Lemna minor assessed as growth inhibition at 10 mg/mL after 1 and 6 days relative to control
In short: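 Lemna minor growth inhibition. 10 mg of sample is dissolved in 0.05 mL MeOH plus 0.05 mL acetone and added to 10 mL test medium (growth medium without sucrose) in 5 cm Petri dishes, each holding 15 plants. Plants are scored after 1 and 6 days.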

Lepidium sativum = assay: Herbicidal activity against Lepidium sativum assessed as growth inhibition at 10 mg/mL relative to control
[1] = test system: Aspergillus pseudoglaucus; assay: Antifungal activity against Eurotium repens at 10 mg/mL by agar diffusion test; details: read-out: IZ; in short: as §1

## CO[C@H]1OC(=O)C=C2C1=C[C@H]1OC(=O)[C@@]3(C)CCC[C@@]2(C)[C@@H]13
Priestia megaterium
  zone of inhibition at 10000 µg/mL: 1 mm
[Chlorella] fusca
  zone of inhibition at 10000 µg/mL: 20 mm
Microbotryum violaceum
  zone of inhibition at 10000 µg/mL: 30 mm

## CO[C@H]1OC(=O)C=C2[C@@]13O[C@@H]3[C@H]1OC(=O)[C@@]3(C)CCC[C@@]2(C)[C@@H]13
Priestia megaterium
  zone of inhibition at 10000 µg/mL: 1 mm
Escherichia coli
  zone of inhibition at 10000 µg/mL: 0 mm
Mycotypha microspora
  zone of inhibition at 10000 µg/mL: 1 mm
Lemna minor
  inhibition at 10000 µg/mL: > 90%
[Chlorella] fusca
  zone of inhibition at 10000 µg/mL: 10 mm
Lepidium sativum
  inhibition at 10000 µg/mL: 100%
Microbotryum violaceum
  zone of inhibition at 10000 µg/mL: 10 mm
[1]
  zone of inhibition at 10000 µg/mL: 1 mm

## C[C@@]12CCC[C@]3(C)C4=CC(=O)O[C@@H](O)[C@]45O[C@@H]5[C@@H](OC1=O)[C@@H]23 [OIDIOLACTONE D]
Priestia megaterium
  zone of inhibition at 10000 µg/mL: 0 mm
Escherichia coli
  zone of inhibition at 10000 µg/mL: 0 mm
Mycotypha microspora
  zone of inhibition at 10000 µg/mL: 1 mm
[Chlorella] fusca
  zone of inhibition at 10000 µg/mL: 1 mm
Microbotryum violaceum
  zone of inhibition at 10000 µg/mL: 1 mm
[1]
  zone of inhibition at 10000 µg/mL: 1 mm

## C[C@]12CCC[C@](C)(C(=O)O)[C@@H]1C=C[C@]1(O)COC(=O)C[C@H]21 [OIDIOLACTONE E]
Priestia megaterium
  zone of inhibition at 10000 µg/mL: 0 mm
Escherichia coli
  zone of inhibition at 10000 µg/mL: 0 mm
Mycotypha microspora
  zone of inhibition at 10000 µg/mL: 0 mm
[Chlorella] fusca
  zone of inhibition at 10000 µg/mL: 1 mm
Microbotryum violaceum
  zone of inhibition at 10000 µg/mL: 1 mm
[1]
  zone of inhibition at 10000 µg/mL: 1 mm
